According to ChEMBL document CHEMBL1126893, “Synthesis and CLOGP correlation of imidooxy anticonvulsants” (J Med Chem, 1993):
The source made the active and inactive calls.

Experiments:
Mus musculus [1] = species: Mus musculus; test: Time of peak effect of toxicity of compound was measured by MES test in mice; format: functional
How it was run: (§1)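 Phase II quantification in mice after ip dosing. ED50 (scMet or MES) measured at the time of peak effect. TD50 (rotorod neurologic deficit) measured at the time of peak neurologic deficit. Medians and 95% confidence limits by the Litchfield-Wilcoxon method. Protective index = TD50/ED50. Time of peak effect determined in the MES or scMet test.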

Mus musculus [2] = test: Elevation of threshold for electroshock induced seizures in mice was measured by po administration after 0.5 hr at the dose of 300 mg/kg; 2/8; format: functional
How it was run: (§2)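 Maximal electroshock test in male CF1 mice (23-34 g). Compound given as a 0.5% methylcellulose suspension ip or po, with testing at 0.5 h after several doses. Endpoint is protection from tonic hind limb extension.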

Mus musculus [3] = test: Effective dose was measured in mouse by maximal electroshock method by ip administration; 100-122; format: functional; how it was run: as §1
Mus musculus [4] = test: Elevation of threshold for electroshock induced seizures in mice was measured by ip administration after 0.5 hr at the dose of 80 mg /kg; format: functional
How it was run: (§3)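 Elevation of maximal (tonic extension) electroshock seizure threshold in male CF1 mice (23-34 g). Compound given ip as a 0.5% methylcellulose suspension at 60, 80 and 90 mg/kg, with testing at 0.5 h. Read-out is % elevation of threshold. TID20 is the dose raising the threshold by 20%.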

Mus musculus [5] = test: Elevation of threshold for electroshock induced seizures in mice was measured by ip administration after 0.5 hr at the dose of 60 mg /kg; format: functional; how it was run: as §3
Mus musculus [6] = species: Mus musculus; test: Time of peak effect of activity of compound was measured by MES test in mice; format: functional; how it was run: as §1
Mus musculus [7] = test: Elevation of threshold for electroshock induced seizures in mice was measured by po administration after 0.5 hr at the dose of 400 mg/kg; 2/5; format: functional; how it was run: as §2
Mus musculus [8] = species: Mus musculus; test: TID20 was measured by MES test in mice; format: functional; how it was run: as §3
Mus musculus [9] = test: Elevation of threshold for electroshock induced seizures in mice was measured by po administration after 0.5 hr at the dose of 200 mg/kg; 1/8; format: functional; how it was run: as §2
Mus musculus [10] = test: Elevation of threshold for electroshock induced seizures in mice was measured by ip administration after 0.5 hr at the dose of 90 mg/kg; format: functional; conditions: route intraperitoneal; how it was run: as §3
Mus musculus [11] = species: Mus musculus; test: ED50 value of compound was expressed as dose protecting 50% of mice from tonic hind limb extension; format: functional; conditions: Hindlimb; how it was run: as §2
Mus musculus [12] = species: Mus musculus; test: Protective index (TD50/ED50) value in MES test in mice; format: functional
Mus musculus [13] = test: Time of peak effect of toxicity of compound was measured by both MES and sc Met test in mice; format: functional; how it was run: as §1
Mus musculus [14] = test: Time of peak effect of activity of compound was measured by both MES and sc Met test in mice; format: functional; how it was run: as §1
Rattus norvegicus = test: Effective dose was measured in rat by subcutaneous pentylenetetrazole method by ip administration; NE= Not effective; format: functional, organism-based

Q: What does the source list for `O=C1CC2(CCCC2)C(=O)N1OCc1ccccc1`?
A: TPE (Mus musculus [1]): 4 toxicity; No. of mice protected/tested (Mus musculus [2]): 2; ED50 (Mus musculus [3]): 111 mg/kg; Elevation of threshold (Mus musculus [4]): 26%; Elevation of threshold (Mus musculus [5]): 14%; TPE (Mus musculus [6]): 0.25; No. of mice protected/tested (Mus musculus [7]): 2; TID20 (Mus musculus [8]): 71 mg/kg; No. of mice protected/tested (Mus musculus [9]): 1; Elevation of threshold (Mus musculus [10]): 28%; ED50 (Mus musculus [11]): 494 mg/kg; PI (Mus musculus [12]): >4.5

Q: Which TPE (Mus musculus [13]) does the source give for `CCC1(c2ccccc2)C(=O)NC(=O)NC1=O` [PHENOBARBITAL] here?
A: Its TPE is 0.5.

Q: What about the TPE (Mus musculus [14]) of the same molecule?
A: Its TPE is 1 toxicity.

Q: `O=C1NC(=O)C(c2ccccc2)(c2ccccc2)N1` [PHENYTOIN] was tested. Which TPE (Mus musculus [13]) did it give?
A: Its TPE is 2.

Q: And the ED50 (Rattus norvegicus)?
A: The ED50 was “inactive”.

Q: And the TPE (Mus musculus [14])?
A: The TPE was 2 toxicity.
